Experimental data taken from ChEMBL document CHEMBL1799969, “Development of endocannabinoid-based chemical probes for the study of cannabinoid receptors” (J Med Chem, 2011).
Active and inactive are the calls of the source. No cut-off for these calls is given here.

Tests used:
[1] = target: Cannabinoid receptor 2 (Homo sapiens, UniProt P34972); experiment: Displacement of [3H]-CP55940 from human CB2 receptor expressed in HEK-293-EBNA cell membranes after 90 mins by scintillation counting
Procedure, shortened: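 Competitive radioligand binding with [3H]CP55940 on membranes of HEK-293-EBNA cells transfected with human CB1 or CB2 receptor. Ki derived from IC50 by the Cheng-Prusoff equation. Mean ± SEM of two to four independent experiments, each run in triplicate.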

[2] = target: T1, Cannabinoid receptor 1 (Homo sapiens, UniProt P21554); experiment: Displacement of [3H]-CP55940 from human CB1 receptor expressed in HEK-293-EBNA cell membranes after 90 mins by scintillation counting
T1 sequence (P21554 whole entry): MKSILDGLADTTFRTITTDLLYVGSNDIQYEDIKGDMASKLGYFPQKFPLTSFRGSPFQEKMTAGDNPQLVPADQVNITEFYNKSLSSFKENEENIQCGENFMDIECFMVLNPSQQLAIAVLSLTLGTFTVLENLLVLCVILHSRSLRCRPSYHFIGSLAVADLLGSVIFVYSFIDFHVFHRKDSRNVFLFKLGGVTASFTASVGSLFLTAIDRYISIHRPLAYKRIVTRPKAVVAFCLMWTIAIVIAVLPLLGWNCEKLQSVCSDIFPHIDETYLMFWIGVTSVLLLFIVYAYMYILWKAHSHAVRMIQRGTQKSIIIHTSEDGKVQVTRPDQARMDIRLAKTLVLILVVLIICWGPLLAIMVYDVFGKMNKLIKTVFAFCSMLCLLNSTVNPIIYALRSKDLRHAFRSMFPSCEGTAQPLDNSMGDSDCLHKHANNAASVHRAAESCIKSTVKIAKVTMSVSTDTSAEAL

[3] = target: T1, Cannabinoid receptor 1; experiment: Binding affinity at CB1 receptor expressed in mouse HT22 cells at 1 uM incubated for 1 hr using strepavidin-Alexa Fluor 488 staining based by fluorescence microscopy; format: cell-based; settings: HT-22
Procedure, shortened: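 HT-22 mouse hippocampal cells transiently transfected with CB1 were incubated with the biotinylated probe at 1 μM for 1 h. Excess probe was removed and bound probe detected with streptavidin-Alexa Fluor 488. Nuclei were stained with Hoechst 33258 and imaged by fluorescence microscopy. Nontransfected cells, or an excess of HU210, served as specificity controls.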

[4] = target: T1, Cannabinoid receptor 1; experiment: Binding affinity at CB1 receptor expressed in mouse HT22 cells at 1 uM incubated for 1 hr using antiCB1-antibody based fluorescence microscopy; format: cell-based; settings: HT-22
Procedure, shortened: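 Transfected HT-22 cells were treated in sequence with the probe (1 μM, 1 h), streptavidin-Alexa 488, anti-CB1 antibody and an anti-rabbit Alexa 633 conjugate. Co-labelling was imaged by fluorescence microscopy in the red channel and as a merge.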

[5] = target: T1, Cannabinoid receptor 1; experiment: Binding affinity to CB1 receptor
Procedure, shortened: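 Radioligand competition binding on membranes of HEK-293-EBNA cells transfected with human CB1 receptor, displacing [3H]CP55940. Ki obtained from IC50 by the Cheng-Prusoff equation. Two to four independent experiments, each run in triplicate; mean ± SEM reported.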

Cannabinoid receptor 2, sequence (P34972 whole entry): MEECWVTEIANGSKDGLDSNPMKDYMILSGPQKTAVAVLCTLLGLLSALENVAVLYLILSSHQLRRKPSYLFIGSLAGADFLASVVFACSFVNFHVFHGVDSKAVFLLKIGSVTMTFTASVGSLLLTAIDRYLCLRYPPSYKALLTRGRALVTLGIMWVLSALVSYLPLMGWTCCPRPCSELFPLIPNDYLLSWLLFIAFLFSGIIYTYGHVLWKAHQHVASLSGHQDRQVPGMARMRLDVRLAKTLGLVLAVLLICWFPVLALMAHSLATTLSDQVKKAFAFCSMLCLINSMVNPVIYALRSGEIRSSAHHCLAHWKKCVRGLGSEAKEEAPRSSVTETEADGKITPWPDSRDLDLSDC

| Structure (SMILES) | Ki [1] [nM] | Ki [2] [nM] | Activity [3] | Activity [4] | Ki [5] [nM] |
| --- | --- | --- | --- | --- | --- |
| CCCCC/C=C\C/C=C\C/C=C\C/C=C\CCCC(=O)OC(CO)CO [2-ARACHIDONOYLGLYCEROL] | 1300 |  |  |  |  |
| C#CCCCC(=O)OC[C@@H](C)NC(=O)CCC/C=C\C/C=C\C/C=C\C/C=C\CCCCC | > 2000 | 2000 |  |  |  |
| C#CCCCC(=O)OCC(CO)OCCCC/C=C\C/C=C\C/C=C\C/C=C\CCCCC (stereo not drawn) | 84.9 | 84.7 |  |  |  |
| CCCCC/C=C\C/C=C\C/C=C\C/C=C\CCCCOC(CO)COC(=O)CCCCCNC(=O)CCCC[C@@H]1SC[C@@H]2NC(=O)N[C@@H]21 (stereo partly drawn) | 450 | 221 | Active | Active |  |
| CCCCC/C=C\C/C=C\C/C=C\C/C=C\CCCCOC(CO)CO | > 1000 | 25 |  |  |  |
| C#CCCCC(=O)N[C@@H](Cc1ccc(C(=O)c2ccccc2)cc1)C(=O)OC[C@@H](C)NC(=O)CCC/C=C\C/C=C\C/C=C\C/C=C\CCCCC | > 2000 | 2000 |  |  |  |
| CCCCC/C=C\C/C=C\C/C=C\C/C=C\CCCC(=O)OC(CO)COC(=O)CCCCCNC(=O)CCCC[C@@H]1SC[C@@H]2NC(=O)N[C@@H]21 (stereo partly drawn) | 379 | > 5000 |  |  |  |
| Cc1cc(-c2cc(C(=O)NC3C4(C)CCC(C4)C3(C)C)nn2Cc2ccc(CNCCCCCCN)cc2)ccc1Cl (stereo not drawn) | 260 |  |  |  |  |
| CCCCCCC(C)(C)c1cc(O)c2c(c1)OC(C)(C)[C@@H]1CC=C(CO)C[C@@H]21 |  |  |  |  | 0.06 |
| C[C@H](CO)NC(=O)CCC/C=C\C/C=C\C/C=C\C/C=C\CCCCOC(=O)CCCCCNC(=O)CCCC[C@@H]1SC[C@@H]2NC(=O)N[C@@H]21 | > 2000 | 2000 |  |  |  |
| O=C(CCCC[C@@H]1SC[C@@H]2NC(=O)N[C@@H]21)NCCCCCC(=O)OCCCC/C=C\C/C=C\C/C=C\C/C=C\CCCC(=O)NC1CC1 | > 2000 | > 2000 |  |  |  |
| CCCCC/C=C\C/C=C\C/C=C\C/C=C\CCCC(=O)N[C@H](C)COC(=O)CCCCCNC(=O)CCCC[C@@H]1SC[C@@H]2NC(=O)N[C@@H]21 | > 2000 | 2000 |  |  |  |
